# Laboratory results reported in ChEMBL document CHEMBL1135989, “Synthesis and in vitro pharmacology of substituted quinoline-2,4-dicarboxylic acids as inhibitors of vesicular glutamate transport” (J Med Chem, 2002).
# Assays:
# [1] = target: T1, Vesicular glutamate transporter 3 (Rattus norvegicus) (UniProt Q7TSF2); assay: Inhibition of Vesicular glutamate transporter (VGLUT) by the ability to block the uptake of 250 uM of [3,4-3H]-L-glutamate into synaptic vesicles isolated from rat forebrain at equimolar conc. (250 uM ); type: functional
# T1 sequence (whole entry): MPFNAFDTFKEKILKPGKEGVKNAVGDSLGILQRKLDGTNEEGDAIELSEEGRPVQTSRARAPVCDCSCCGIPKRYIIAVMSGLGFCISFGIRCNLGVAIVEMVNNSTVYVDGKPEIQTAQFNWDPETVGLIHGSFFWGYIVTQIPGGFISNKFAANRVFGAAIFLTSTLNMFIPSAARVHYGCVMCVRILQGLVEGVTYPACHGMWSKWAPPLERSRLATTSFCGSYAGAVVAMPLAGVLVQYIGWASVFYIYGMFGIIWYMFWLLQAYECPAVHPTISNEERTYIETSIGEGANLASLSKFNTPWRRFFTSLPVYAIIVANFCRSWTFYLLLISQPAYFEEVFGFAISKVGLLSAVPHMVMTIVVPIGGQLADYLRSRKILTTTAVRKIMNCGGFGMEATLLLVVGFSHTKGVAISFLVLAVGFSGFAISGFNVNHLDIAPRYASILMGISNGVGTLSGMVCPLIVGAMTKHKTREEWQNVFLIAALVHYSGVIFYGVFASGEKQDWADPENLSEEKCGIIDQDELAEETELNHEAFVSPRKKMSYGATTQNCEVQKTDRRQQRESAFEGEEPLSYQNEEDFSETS
# Summary of the method: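 Same vesicle uptake set-up (0.25 mM [3H]-L-glutamate, 2.0 mM ATP, 30 °C, 1.5 min, filtration/LSC, ATP-free background subtracted), with inhibitor at 250 µM added with substrate. Expressed as % of control uptake, mean ± SEM (n).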
# [2] = target: T2, Vesicular glutamate transporter 3 (Rattus norvegicus, UniProt Q7TSF2); assay: Evaluated for competitive inhibition against Vesicular glutamate transporter (VGLUT), and Ki value was reported.
# T2 sequence (Q7TSF2 whole entry): T1 sequence (whole entry)
# [3] = target: T1, Vesicular glutamate transporter 3 (Rattus norvegicus); assay: Inhibition of Vesicular glutamate transporter (VGLUT) by the ability to block the uptake of 250 uM of [3,4-3H]-L-glutamate into synaptic vesicles isolated from rat forebrain at a 20 fold excess (5 mM) of inhibitor; type: functional
# Summary of the method: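 Inhibitor at 5 mM added with substrate. Quenched in ice-cold 150 mM KCl, filtered, counted by LSC. ATP-free uptake subtracted. Expressed as % of control uptake, mean ± SEM (n).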
# [4] = target: T2, Vesicular glutamate transporter 3; assay: Estimated inhibitory conc. against Vesicular glutamate transporter (VGLUT), using Cheng-Prushoff equation
# Summary of the method: (§1)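 Rat forebrain synaptic vesicles (male Sprague-Dawley, stored -80 °C). Vesicles (100-150 µg protein) preincubated 5 min at 30 °C. Ran 1.5 min, then filtration and LSC. Uptake without ATP subtracted. IC50 from dose-response; Ki by Cheng-Prusoff.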
# [5] = target: T2, Vesicular glutamate transporter 3; assay: Inhibitory conc. against Vesicular glutamate transporter (VGLUT), derived from Lineweaver-Burke analysis
# Summary of the method: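 Uptake into rat forebrain synaptic vesicles (ATP 2.0 mM, 30 °C, 1.5 min, [3H]-L-glutamate, filtration and LSC) run across both inhibitor and substrate concentrations. Ki from Lineweaver-Burk double reciprocal plots (1/V vs 1/[S]) and a replot of Km(app) against inhibitor concentration.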
# [6] = target: T2, Vesicular glutamate transporter 3; assay: Compound was evaluated for the inhibition of Vesicular glutamate transporter (VGLUT)
# [7] = target: T2, Vesicular glutamate transporter 3; assay: Compound was evaluated for competitive inhibition against Vesicular glutamate transporter (VGLUT), and Ki value was reported,.using Cheng-Prushoff equation; summary of the method: as §1
Glutamate uptake remaining (% of control) [1] [%],Glutamate uptake remaining (% of control) [3] [%],SMILES,also measured
21,,O=C(O)c1cc(C(=O)O)c2cc(/C=C/c3cccc4ccccc34)ccc2n1,
64,,O=C(O)c1cc(C(=O)O)c2c(-c3cccc4ccccc34)cccc2n1,
27,,O=C(O)c1cc(C(=O)O)c2c(/C=C/c3ccccc3)cccc2n1,
29,,O=C(O)c1cc(C(=O)O)c2ccc(CCc3ccccc3)cc2n1,
20,,O=C(O)c1cc(C(=O)O)c2cc(-c3ccc(-c4ccccc4)cc3)ccc2n1,Ki [5]: 95 µM; Ki [4]: 41 µM
100,38,O=C(O)c1cc(C(=O)O)c2ccccc2n1,
88,,O=C(O)c1cc(C(=O)O)c2cccc(-c3ccccc3)c2n1,
100,,O=C(O)c1cc(C(=O)O)c2cc(OCCO)ccc2n1,
51,,O=C(O)c1cc(C(=O)O)c2cc(/C=C/c3ccccc3)ccc2n1,Ki [5]: 129 µM; Ki [4]: 167 µM
53,,O=C(O)c1cc(C(=O)O)c2cc(-c3cccc4ccccc34)ccc2n1,
74,,O=C(O)c1cc(C(=O)O)c2cc(OCCCCCCO)ccc2n1,
91,,O=C(O)c1cc(C(=O)O)c2ccc(-c3ccccc3)cc2n1,
85,3,O=C(O)c1cc(C(=O)O)c2cc(OCc3ccccc3)ccc2n1,Ki [4]: 368 µM
97,,CCOc1ccc2nc(C(=O)O)cc(C(=O)O)c2c1,
37,,O=C(O)c1cc(C(=O)O)c2cc(/C=C/c3ccc(-c4ccccc4)cc3)ccc2n1,Ki [4]: 64 µM
77,,O=C(O)c1cc(C(=O)O)c2cc(-c3ccccc3)ccc2n1,
31,0,O=C(O)c1cc(C(=O)O)c2cc(/N=N/c3ccccc3)ccc2n1,Ki [7]: 288 µM
73,1,O=C(O)c1cc(C(=O)O)c2cc(Cl)ccc2n1,
79,,CCCCCCOc1ccc2nc(C(=O)O)cc(C(=O)O)c2c1,
100,51,COc1ccc2nc(C(=O)O)cc(C(=O)O)c2c1,
50,1,O=C(O)c1cc(C(=O)O)c2ccc(OCc3ccccc3)cc2n1,
74,,O=C(O)c1cc(C(=O)O)c2cc(Oc3ccccc3)ccc2n1,
87,10,O=C(O)c1cc(C(=O)O)c2cc(I)ccc2n1,
100,,O=C(O)c1cc(C(=O)O)c2c(-c3ccccc3)cccc2n1,
47,,O=C(O)c1cc(C(=O)O)c2cc(CCc3ccccc3)ccc2n1,Ki [4]: 143 µM

# More lines, now with the values behind:
SMILES,Glutamate uptake remaining (% of control) [1] [%],Glutamate uptake remaining (% of control) [3] [%],also measured
O=C(O)c1cc(O)c2ccc(Cl)cc2n1 [7-CHLOROKYNURENIC ACID],,,Ki [2]: 590 µM
COc1cccc2c(C(=O)O)cc(C(=O)O)nc12,90,20,
O=C(O)c1cc(C(=O)O)c2ccc(O)cc2n1,100,,
O=C(O)c1cc(C(=O)O)c2cccc(O)c2n1,73,2,Ki [4]: 286 µM
COc1ccc(OC)c2c(C(=O)O)cc(C(=O)O)nc12,100,62,
O=C(O)c1cc(C(=O)O)c2cc(OCCc3ccccc3)ccc2n1,,,Ki [4]: 189 µM
O=C(O)c1cc(C(=O)O)c2cc(Br)ccc2n1,74,2,
COc1cc(OC)c2nc(C(=O)O)cc(C(=O)O)c2c1,100,40,
O=C(O)c1cc(C(=O)O)c2cccc(F)c2n1,100,39,
O=C(O)c1cc(=O)c2ccccc2[nH]1 [TRANSTORINE],,,Ki [6]: 1300 µM
O=C(O)c1cc(C(=O)O)c2cc(O)ccc2n1,100,,
N[C@]1(C(=O)O)CC[C@H](C(=O)O)C1 (relative stereo),,,Ki [2]: 700 µM
COc1cc(-c2ccc(/N=N/c3ccc4c(S(=O)(=O)O)cc(S(=O)(=O)O)c(N)c4c3O)c(OC)c2)ccc1/N=N/c1ccc2c(S(=O)(=O)O)cc(S(=O)(=O)O)c(N)c2c1O [CHICAGO SKY BLUE],,,Ki [2]: 0.19 µM
O=C(O)c1cc(C(=O)O)c2cc(Br)cc(Br)c2n1,,2,
O=C(O)c1cc(C(=O)O)c2ccc(Cl)c(Cl)c2n1,,2,
COc1ccc2c(C(=O)O)cc(C(=O)O)nc2c1,100,48,
O=C(O)c1cc(C(=O)O)c2cccc(C(=O)O)c2n1,100,,
O=C(O)c1cc(C(=O)O)c2c(Br)cccc2n1,100,11,
COc1cc2nc(C(=O)O)cc(C(=O)O)c2cc1OC,100,58,
C=C(C[C@H](N)C(=O)O)C(=O)O,,,Ki [2]: 3000 µM
O=C(O)c1cc(C(=O)O)c2cccc(-c3cccc4ccccc34)c2n1,70,,
O=C(O)c1cc(O)c2cccc(O)c2n1 [XANTHURENATE],,,Ki [2]: 190 µM
O=C(O)c1cc(C(=O)O)c2cc3c(cc2n1)OCO3,100,24,
O=C(O)c1cc(C(=O)O)c2cccc(Br)c2n1,100,7,
COc1cc(OC)c2c(C(=O)O)cc(C(=O)O)nc2c1,100,15,
O=C(O)c1cc(C(=O)O)c2c(I)cccc2n1,100,,
Cc1cc(-c2ccc(/N=N/c3ccc4c(S(=O)(=O)O)cc(S(=O)(=O)O)c(N)c4c3O)c(C)c2)ccc1/N=N/c1ccc2c(S(=O)(=O)O)cc(S(=O)(=O)O)c(N)c2c1O [EVANS BLUE],,,Ki [2]: 0.04 µM
O=C(O)c1cc(C(=O)O)c2c(F)cccc2n1,100,54,
O=C(O)c1cc(C(=O)O)c2cc(OC3CCCCC3)ccc2n1,67,,
O=C(O)c1cc(C(=O)O)c2cc3c(cc2n1)OCCO3,100,12,
